Test results published in article PMC7813200 (Neuro-oncology Advances, 2020).
“Also recorded” adds a separate entry of the source.

Columns and labels:
MGG8 cells [1] = assay: cell viability WST-1, MGG8; assay type: cell-based, human; conditions: 72 h
MGG8 cells [2] = assay: cells in S phase, BrdU incorporation, MGG8; assay type: cell-based, human; conditions: NOC 3 μM
T98G cells [3] = assay: cells in S phase, BrdU incorporation, T98G; assay type: cell-based, human
[4] = system: tubulin (colchicine site); assay: [3H]colchicine binding to purified tubulin; conditions: 5 μM compound; mean of n = 3
tubulin = tubulin assembly, pelleting assay; assay type: biochemical; conditions: compared to ST-360
Outline: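 Tubulin assembly assessed by pelleting assay, with release of free tubulin measured. Mean ± SEM from 3 to 5 experiments.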

HCT116 cells = assay: live cell imaging of MT assembly rates; assay type: cell-based, human
Outline: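 HCT116 cells expressing EB1-GFP to label growing microtubule ends. Imaged at a single Z-plane at 500-ms intervals. Assembly rates scored in interphase cells by particle tracking, before treatment and again after compound wash-out (POST).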

[5] = system: six human glioma cell lines (SF-268, SF-295, SF-539, SNB-19, SNB-75, U251); assay: NCI-60 cell line panel, six glioma lines; assay type: cell-based; conditions: read-out: IC50s (growth inhibition, TGI50 in Figure 2A)
COLO205 cells = assay: NCI-60 cancer cell panel, COLO205; assay type: cell-based; conditions: Homo sapiens, COLO 205
[6] = system: PD-glioma isolates (proneural, mesenchymal, classical, MGG8); assay: viability of PD-glioma isolates; assay type: cell-based; conditions: Homo sapiens, read-out: IC50, antitumor activity (viability, WST-1)
T98G cells [7] = assay: cell viability WST-1, T98G; assay type: cell-based; conditions: Homo sapiens, 72 h, read-out: IC50, overall cell viability
CD1 mice = assay: maximal tolerated dose and dose range finding; assay type: in vivo, mouse; conditions: bidaily i.p. 20 mg/kg, 5 days/week for 4 weeks
Outline: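 CD1 mice dosed i.p. at 5, 10, 20, 50, 100 or 150 mg/kg, or with the corresponding volume of no-drug formulation (vehicle). Monitored for signs of general distress. Regimen 2: 20 mg/kg i.p. bidaily, 5 days/week for 4 weeks.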

[8] = pharmacokinetics, plasma and brain by LC-MS; assay type: in vivo, mouse
[9] = system: COLO205 cell-derived subcutaneous xenografts; assay: COLO205 xenograft flank tumor model; assay type: in vivo, mouse
PDGFB-glioma = assay: RCAS/tv-a PDGFB glioma mouse model; assay type: in vivo; conditions: for tumor density by olig-2 immunostaining: each arm at its regimen (ST-401 regimen 2; TMZ 50 mg/kg); for necrotic area: end-stage histopathology, each arm at its regimen
S24 PD-glioma cells [10] = assay: tumor microtube; assay type: cell-based, human; conditions: Y-27632 50 μM
Outline: (§1)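 GFP-expressing patient-derived S24 and BG5 glioma cells treated with increasing test-compound concentrations (e.g. 30 and 300 nM) or controls: DMSO 1% vehicle, Y-27632 50 μM, nocodazole 300 nM. Stained with Ho342/EthD2. TM number and length per cell quantified semi-automatically from immunofluorescence images via a machine learning-based workflow. Two-way ANOVA, Tukey post-test.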

BG5 PD-glioma cells = assay: tumor microtube; assay type: cell-based, human; conditions: Y-27632 50 μM
Outline: as §1

S24 PD-glioma cells [11] = assay: cell death of S24 PD-glioma; assay type: cell-based, human; conditions: Y-27632 50 mM (as printed in Figure S3), 24 h
Outline: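 GFP-expressing patient-derived S24 glioma cells treated alongside vehicle (DMSO 1%), then stained with Ho342 and EthD2 and imaged by fluorescence microscopy.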

## COC(=O)Nc1nc2ccc(C(=O)c3cccs3)cc2[nH]1 [NOC, nocodazole, reference compound]
MGG8 cells [1]; NOC 3 µM, WST-1
  reduction of cell viability: 18%
MGG8 cells [2]
  effect on number of cells in S phase: reduce; also recorded: overall less active
T98G cells [3]; NOC 3 μM, BrdU
  effect on number of cells in S phase: Lack of response

## CCn1c2ccccc2c2cc(C(O)c3cccc4ncccc34)ccc21 (centres unmarked) [ST-401, (9‐ethyl‐9H‐carbazol‐3‐yl)(quinolin‐5‐yl)methanol]
[4]
  competition for [3H]colchicine binding to tubulin: 89%
tubulin
  MT disassembly (Δ release of free tubulin): greater MT disassembly
HCT116 cells; 100 nM, after wash-out
  time for MT assembly to reach initial rates after wash-out: ≤ 15 min
HCT116 cells; 100 nM, interphase cells, compared to NOC 100 nM
  reduction in MT assembly rate: milder reduction
HCT116 cells; 200 nM, within 15 min
  inhibition of MT assembly: completely and reversibly inhibited all MT assembly
[5]
  IC50: 23 to 69 nM
COLO205 cells
  IC50: 38 nM
[6]
  IC50: 24 to 47 nM
MGG8 cells [1]; Homo sapiens, read-out: IC50, overall cell viability
  IC50: 14 nM
T98G cells [7]
  IC50: 36 nM
T98G cells [3]; 72 h, BrdU incorporation, concentration-response
  response on number of cells in S phase: absent
CD1 mice
  adverse effects (Regimen 2): did not trigger adverse effects
[8]; bidaily i.p. injections of 20 mg/kg
  time plasma levels remained above 250 nM: approximately 16 h
[8]; mouse, brain, ip, 150 mg/kg
  half-life: ~360 min
[8]; single i.p. 150 mg/kg
  concentration reached in brain: micromolar concentrations
[8]; single i.p. 20 and 5 mg/kg, 30 min
  concentration reached in brain: micromolar concentrations
[8]; three i.p. injections of 20 mg/kg separated by 8 and 16 h, over 24 h
  plasma concentration: above 250 nM
[9]; Regimen 2
  treated tumors that stopped growing despite ending the treatment: approximately 50%
[9]; Regimen 2, n = 10 mice per arm
  life-expectancy / survival of treated mice: significant increase in average survival; also recorded: doubling
[9]; tumors that stopped growing
  time without recurrence after ending treatment: ≥ 28 days
PDGFB-glioma; ST-401+RT arm
  average survival: 50 days
PDGFB-glioma; ST-401+TMZ arm
  average survival: 46 days
PDGFB-glioma; ST-401 regimen 2
  effect on average median survival, single agent: did not affect average median survival
PDGFB-glioma; ST-401 regimen 2 + RT single dose 10-Gy
  enhancement of the therapeutic efficacy of RT: 66%
PDGFB-glioma; ST-401 regimen 2 + TMZ 50 mg/kg
  enhancement of the therapeutic efficacy of TMZ: 60%
PDGFB-glioma; ST-401 regimen 2, H&E, end stage
  increase in mitotic figures versus control arm: 69%
PDGFB-glioma; ST-401 regimen 2, semi-quantitative IHC
  increase in tumor density (relative area of HA expression): 54%
PDGFB-glioma
  tumor density by olig-2 immunostaining: increase
  necrotic area: did not reach significance

## C[C@@H](N)[C@H]1CC[C@H](C(=O)Nc2ccncc2)CC1 [Y-27632]
S24 PD-glioma cells [10]
  effect on TM length/cell: increased
  effect on TM number/cell: increased
BG5 PD-glioma cells
  effect on TM length/cell: increased
  effect on TM number/cell: increased
S24 PD-glioma cells [11]
  effect on cell death / viability: did not affect cell viability

## Cn1nnc2c(C(N)=O)ncn2c1=O [TMZ, temozolomide, reference compound]
PDGFB-glioma; TMZ 50 mg/kg once per day, 5 days/week for 4 weeks, control 20 days
  average median survival: 30 days
PDGFB-glioma; TMZ 50 mg/kg once per day, 5 days/week for 4 weeks, versus control
  extension of average median survival: 50%
PDGFB-glioma
  tumor density by olig-2 immunostaining: increase
  necrotic area: unchanged
